We go through 12 compounds from ChEMBL document CHEMBL1275272, “Synthesis, characterization and antimicrobial activity of some disubstituted 1,3,4-oxadiazoles carrying 2-(aryloxymethyl)phenyl moiety” (2010).

For orientation: MIC means the lowest concentration found to suppress growth. A higher MIC goes with a need for much substance.

Common to all, as to type: functional
The subject of one experiment is Escherichia coli. Nature of the experiment: Antibacterial activity against Escherichia coli after 16 to 18 hrs by serial dilution method. The settings on record: for MIC: Escherichia coli. The method, boiled down: (§1)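 The test compound was dissolved in DMF and serially diluted. A standard drop of the prepared microbial culture was added to each dilution, and tubes were incubated at 37 °C for 16–18 h. MIC was taken as the highest dilution that stayed clear with no visible turbidity.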

Another experiment has as its system Staphylococcus aureus. The experiment can be described thus: Antibacterial activity against Staphylococcus aureus after 16 to 18 hrs by serial dilution method. The settings on record: for MIC: Staphylococcus aureus. Summed up:
as §1

Another experiment relates to Aspergillus flavus. Nature of the experiment: Antifungal activity against Aspergillus flavus after 16 to 18 hrs by serial dilution method. The settings on record: for MIC: Aspergillus flavus. The method, boiled down:
as §1

Experiment [1] deals with Trichophyton mentagrophytes. Nature of the experiment: Antifungal activity against Trichophyton mentagrophytes after 16 to 18 hrs by serial dilution method. The settings on record: for MIC: Trichophyton mentagrophytes.
Another experiment has as its system Pseudomonas aeruginosa. The experiment can be described thus: Antibacterial activity against Pseudomonas aeruginosa after 16 to 18 hrs by serial dilution method. The settings on record: for MIC: Pseudomonas aeruginosa. Summed up: as §1
The next experiment has as its system Talaromyces marneffei. Nature of the experiment: Antifungal activity against Penicillium marneffei after 16 to 18 hrs by serial dilution method. The settings on record: for MIC: Talaromyces marneffei. Summed up:
as §1

The test system of a further experiment is Aspergillus fumigatus. The experiment can be described thus: Antifungal activity against Aspergillus fumigatus after 16 to 18 hrs by serial dilution method. The settings on record: for MIC: Aspergillus fumigatus.
The subject of the next experiment is Klebsiella pneumoniae. Nature of the experiment: Antibacterial activity against Klebsiella pneumoniae after 16 to 18 hrs by serial dilution method. The settings on record: for MIC: Klebsiella pneumoniae.

In brackets after ≈: the same amount, converted by molar mass. Where only a bound is given, the exact number is not on record here.

On to `Cc1cccc(OCc2ccccc2-c2nn(CN3CCOCC3)c(=S)o2)c1`, for which the “inhibition zone (IZ)” value (in the experiment on Escherichia coli; in the experiment with Staphylococcus aureus; with Aspergillus flavus; in experiment [1]; in the experiment on Pseudomonas aeruginosa; with Talaromyces marneffei) was 11 mm each time. Moreover, the “inhibition zone (IZ)” value with Aspergillus fumigatus and with Klebsiella pneumoniae was 11 mm each time. Moreover, the MIC (in the experiment with Escherichia coli; in the experiment with Staphylococcus aureus; in the experiment with Aspergillus flavus; in experiment [1]; against Pseudomonas aeruginosa; in the experiment with Talaromyces marneffei) was 12.5 µg/mL (≈ 31.4 µM) in each case. The MIC in the experiment on Aspergillus fumigatus and against Klebsiella pneumoniae was 12.5 µg/mL (≈ 31.4 µM) throughout.

On to `Cc1ccccc1OCc1ccccc1-c1nn(CNc2cccc(C(F)(F)F)c2)c(=S)o1`, for which the “inhibition zone (IZ)” value (with Escherichia coli; in the experiment on Staphylococcus aureus; in the experiment with Aspergillus flavus; in experiment [1]; with Pseudomonas aeruginosa; in the experiment with Talaromyces marneffei) was 16 mm in each case. Further, the “inhibition zone (IZ)” value in the experiment on Aspergillus fumigatus and in the experiment with Klebsiella pneumoniae was 16 mm in each case. Besides, the MIC (against Escherichia coli; against Staphylococcus aureus; against Aspergillus flavus; in experiment [1]; in the experiment on Pseudomonas aeruginosa; against Talaromyces marneffei) was 6.25 µg/mL (≈ 13.3 µM) each time. In addition, the MIC in the experiment with Aspergillus fumigatus and with Klebsiella pneumoniae was 6.25 µg/mL (≈ 13.3 µM) in each case.

`Cc1ccc(OCc2ccccc2-c2nn(CN3CCOCC3)c(=S)o2)cc1`: the “inhibition zone (IZ)” value (in the experiment with Escherichia coli; in the experiment on Staphylococcus aureus; with Aspergillus flavus; in experiment [1]; with Pseudomonas aeruginosa; in the experiment on Talaromyces marneffei) was 11 mm throughout. The “inhibition zone (IZ)” value with Aspergillus fumigatus and in the experiment on Klebsiella pneumoniae was 11 mm each time. The MIC (in the experiment on Escherichia coli; in the experiment on Staphylococcus aureus; in the experiment on Aspergillus flavus; in experiment [1]; against Pseudomonas aeruginosa; against Talaromyces marneffei) was 12.5 µg/mL (≈ 31.4 µM) each time. Moreover, the MIC in the experiment on Aspergillus fumigatus and with Klebsiella pneumoniae was 12.5 µg/mL (≈ 31.4 µM) each time.

As to `S=c1oc(-c2ccccc2COc2ccc(Cl)cc2)nn1CN1CCOCC1`, the “inhibition zone (IZ)” value (with Escherichia coli; in the experiment on Staphylococcus aureus; in the experiment on Aspergillus flavus; in experiment [1]; in the experiment on Pseudomonas aeruginosa; with Talaromyces marneffei) was 11 mm each time. Besides, the “inhibition zone (IZ)” value in the experiment with Aspergillus fumigatus and in the experiment with Klebsiella pneumoniae was 11 mm in each case. The MIC (against Escherichia coli; in the experiment with Staphylococcus aureus; against Aspergillus flavus; in experiment [1]; against Pseudomonas aeruginosa; against Talaromyces marneffei) was 12.5 µg/mL (≈ 29.9 µM) each time. Moreover, the MIC with Aspergillus fumigatus and in the experiment with Klebsiella pneumoniae was 12.5 µg/mL (≈ 29.9 µM) each time.

On to `Cc1cccc(OCc2ccccc2-c2nn(CNc3cccc(C(F)(F)F)c3)c(=S)o2)c1`, for which the “inhibition zone (IZ)” value with Escherichia coli is given as 16 mm; in the experiment on Staphylococcus aureus, 16 mm; in the experiment on Aspergillus flavus, 16 mm; in experiment [1] it was 11 mm; in the experiment with Pseudomonas aeruginosa, 16 mm; in the experiment with Talaromyces marneffei it was 11 mm. The “inhibition zone (IZ)” value in the experiment on Aspergillus fumigatus and with Klebsiella pneumoniae was 16 mm each time. In addition, the MIC in the experiment with Escherichia coli is 6.25 µg/mL (≈ 13.3 µM); against Staphylococcus aureus it was 6.25 µg/mL (≈ 13.3 µM); in the experiment with Aspergillus flavus, 6.25 µg/mL (≈ 13.3 µM); in experiment [1], 12.5 µg/mL (≈ 26.5 µM); against Pseudomonas aeruginosa it was 6.25 µg/mL (≈ 13.3 µM); with Talaromyces marneffei, 12.5 µg/mL (≈ 26.5 µM). Also, the MIC against Aspergillus fumigatus and against Klebsiella pneumoniae was 6.25 µg/mL (≈ 13.3 µM) in each case.

In the case of `Cc1ccc(OCc2ccccc2-c2nn(CNc3cccc(C(F)(F)F)c3)c(=S)o2)cc1`, the “inhibition zone (IZ)” value (in the experiment with Escherichia coli; in the experiment on Staphylococcus aureus; in the experiment on Aspergillus flavus; in experiment [1]; in the experiment with Pseudomonas aeruginosa; in the experiment on Talaromyces marneffei) was 16 mm in each case. The “inhibition zone (IZ)” value with Aspergillus fumigatus and in the experiment on Klebsiella pneumoniae was 16 mm each time. Further, the MIC (in the experiment on Escherichia coli; in the experiment on Staphylococcus aureus; with Aspergillus flavus; in experiment [1]; against Pseudomonas aeruginosa; against Talaromyces marneffei) was 6.25 µg/mL (≈ 13.3 µM) in each case. Also, the MIC in the experiment on Aspergillus fumigatus and in the experiment on Klebsiella pneumoniae was 6.25 µg/mL (≈ 13.3 µM) in each case.

Take `FC(F)(F)c1cccc(NCn2nc(-c3ccccc3COc3ccc(Cl)cc3)oc2=S)c1`: the “inhibition zone (IZ)” value (with Escherichia coli; in the experiment with Staphylococcus aureus; in the experiment with Aspergillus flavus; in experiment [1]; with Pseudomonas aeruginosa; in the experiment on Talaromyces marneffei) was 16 mm throughout. Besides, the “inhibition zone (IZ)” value in the experiment with Aspergillus fumigatus and in the experiment with Klebsiella pneumoniae was 16 mm in each case. Also, the MIC (in the experiment on Escherichia coli; in the experiment on Staphylococcus aureus; with Aspergillus flavus; in experiment [1]; with Pseudomonas aeruginosa; in the experiment with Talaromyces marneffei) was 6.25 µg/mL (≈ 12.7 µM) in each case. Also, the MIC against Aspergillus fumigatus and in the experiment on Klebsiella pneumoniae was 6.25 µg/mL (≈ 12.7 µM) throughout.

As to `Cc1ccccc1OCc1ccccc1-c1nn(CNc2ccc(Cl)cc2C(=O)C(F)(F)F)c(=S)o1`, the “inhibition zone (IZ)” value (with Escherichia coli; in the experiment on Staphylococcus aureus; with Aspergillus flavus; in experiment [1]; in the experiment with Pseudomonas aeruginosa; in the experiment on Talaromyces marneffei) was below 10 mm in each case. The “inhibition zone (IZ)” value in the experiment with Aspergillus fumigatus and with Klebsiella pneumoniae was below 10 mm throughout. For the same compound, the MIC (in the experiment on Escherichia coli; in the experiment with Staphylococcus aureus; against Aspergillus flavus; in experiment [1]; against Pseudomonas aeruginosa; in the experiment on Talaromyces marneffei) was 25 µg/mL (≈ 46.8 µM) each time. The MIC against Aspergillus fumigatus and in the experiment with Klebsiella pneumoniae was 25 µg/mL (≈ 46.8 µM) each time.

As to `Cc1cccc(OCc2ccccc2-c2nn(CNc3ccc(Cl)cc3C(=O)C(F)(F)F)c(=S)o2)c1`, the “inhibition zone (IZ)” value (in the experiment on Escherichia coli; in the experiment on Staphylococcus aureus; in the experiment on Aspergillus flavus; in experiment [1]; in the experiment with Pseudomonas aeruginosa; with Talaromyces marneffei) was below 10 mm throughout. Further, the “inhibition zone (IZ)” value with Aspergillus fumigatus and with Klebsiella pneumoniae was below 10 mm in each case. The MIC (in the experiment on Escherichia coli; with Staphylococcus aureus; with Aspergillus flavus; in experiment [1]; in the experiment on Pseudomonas aeruginosa; in the experiment on Talaromyces marneffei) was 25 µg/mL (≈ 46.8 µM) each time. The MIC against Aspergillus fumigatus and in the experiment on Klebsiella pneumoniae was 25 µg/mL (≈ 46.8 µM) in each case.

Regarding `Cc1ccc(OCc2ccccc2-c2nn(CNc3ccc(Cl)cc3C(=O)C(F)(F)F)c(=S)o2)cc1`, the “inhibition zone (IZ)” value (with Escherichia coli; with Staphylococcus aureus; with Aspergillus flavus; in experiment [1]; in the experiment with Pseudomonas aeruginosa; in the experiment on Talaromyces marneffei) was below 10 mm each time. Further, the “inhibition zone (IZ)” value with Aspergillus fumigatus and with Klebsiella pneumoniae was below 10 mm in each case. The minimum inhibitory concentration (MIC) (in the experiment with Escherichia coli; against Staphylococcus aureus; in the experiment on Aspergillus flavus; in experiment [1]; in the experiment with Pseudomonas aeruginosa; against Talaromyces marneffei) was 25 µg/mL (≈ 46.8 µM) each time. Moreover, the MIC against Aspergillus fumigatus and in the experiment with Klebsiella pneumoniae was 25 µg/mL (≈ 46.8 µM) each time.

Consider `O=C(c1cc(Cl)ccc1NCn1nc(-c2ccccc2COc2ccc(Cl)cc2)oc1=S)C(F)(F)F`, for which the “inhibition zone (IZ)” value (in the experiment on Escherichia coli; with Staphylococcus aureus; in the experiment with Aspergillus flavus; in experiment [1]; in the experiment with Pseudomonas aeruginosa; in the experiment on Talaromyces marneffei) was below 10 mm each time. Besides, the “inhibition zone (IZ)” value with Aspergillus fumigatus and with Klebsiella pneumoniae was below 10 mm each time. Besides, the MIC (with Escherichia coli; against Staphylococcus aureus; against Aspergillus flavus; in experiment [1]; in the experiment with Pseudomonas aeruginosa; with Talaromyces marneffei) was 25 µg/mL (≈ 45.1 µM) throughout. Besides, the MIC against Aspergillus fumigatus and against Klebsiella pneumoniae was 25 µg/mL (≈ 45.1 µM) throughout.

Turning to `Cc1ccc(Cl)c(NCn2nc(-c3ccccc3COc3ccccc3C)oc2=S)c1`, the “inhibition zone (IZ)” value (in the experiment on Escherichia coli; with Staphylococcus aureus; with Aspergillus flavus; in experiment [1]; in the experiment on Pseudomonas aeruginosa; with Talaromyces marneffei) was below 10 mm throughout. The “inhibition zone (IZ)” value in the experiment on Aspergillus fumigatus and in the experiment on Klebsiella pneumoniae was below 10 mm throughout. Besides, the MIC (in the experiment with Escherichia coli; with Staphylococcus aureus; against Aspergillus flavus; in experiment [1]; with Pseudomonas aeruginosa; against Talaromyces marneffei) was 25 µg/mL (≈ 55.3 µM) each time. The MIC in the experiment on Aspergillus fumigatus and with Klebsiella pneumoniae was 25 µg/mL (≈ 55.3 µM) each time.
